Our source for the folding enthalpy and Tm values is the array DNA melting data of Ke et al. (doi:10.1101/2024.01.08.574731).

A short description of data set [1]: folding enthalpy; higher = less favourable; fluorescence melt of hairpins on a sequencing array, two-state fit. The note with it: sodium 0.088 M. Put shortly:
(§1)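 To match UV melts, fitted temperatures were raised by 9.35 °C. These fits were bootstrapped two-state models that gave melting temperature and folding enthalpy, combined by inverse variance over four replicates. The input was normalised Cy3 fluorescence of library hairpins with annealed Cy3 and quencher oligos on a sequenced MiSeq flow cell, imaged in 50 mM Na-HEPES pH 8.0, 25 mM NaCl in 2.5 °C steps up to 60 °C.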

A short description of data set [2]: melting temperature; fluorescence melt of hairpins on a sequencing array, two-state fit, raised by 9.35 °C to match UV melts. The note with it: sodium 0.088 M. The gist of the method: as §1

Regarding GTGTTCGAAAGAACACAC ((((((....)))..))), in data set [1], the folding enthalpy is -11.8 kcal/mol. In addition, the Tm in data set [2] is 65 °C.

On to GTGTTCGAAAGAAGACAC ((((((....)))..))), for which the folding enthalpy in data set [1] is -20.8 kcal/mol. The Tm in data set [2] was 37.9 °C.

As to GTGTTCGAAAGAATCAC ((((((....))).))), in data set [1], the folding enthalpy is -28.2 kcal/mol. Besides, the Tm in data set [2] was 41.5 °C.

With GTGTTGCGAAAGCAGCAC (((.(((....))).))), the folding enthalpy in data set [1] was -30.2 kcal/mol. For the same sequence, the Tm in data set [2] is 64.3 °C.

For the sequence GTGTTGGGAAACCAGCAC (((.(((....))).))), the folding enthalpy in data set [1] was -43.9 kcal/mol. The Tm in data set [2] was 51.4 °C.

As for GTGTTGGGAAACCGATAC ((.(.((....)).).)), in data set [1], the folding enthalpy was -18.3 kcal/mol. The Tm in data set [2] is 33.3 °C.

Consider GTGTTTACGAAAGTACAC (((..(((....)))))), for which, in data set [1], the folding enthalpy is -25 kcal/mol. The Tm in data set [2] stood at 36.7 °C.

Turning to GTGTTTCCGAAAGGACAC (((..(((....)))))), the folding enthalpy in data set [1] was -23.4 kcal/mol. The Tm in data set [2] was 43.4 °C.

On to GTGTTTGAAAAAACAC ((((((....)))))), for which the folding enthalpy in data set [1] is -38.4 kcal/mol. Further, in data set [2], the Tm stood at 52.9 °C.

On to GTGTTTGGAAACAAATAC ((.((((....)))).)), for which the folding enthalpy in data set [1] is -29 kcal/mol. Besides, the Tm in data set [2] was found to be 41.2 °C.

Take GTGTTTGGAAACAAGCAC (((.(((....))).))): the folding enthalpy in data set [1] is -30.5 kcal/mol. Besides, in data set [2], the Tm turned out to be 46.6 °C.

As for GTGTTTTCGAAAGAACAC (((..(((....)))))), the folding enthalpy in data set [1] was -32.9 kcal/mol. The Tm in data set [2] is 38.3 °C.

GTTAAAACGAAAGTTAAC (((..(((....)))))): in data set [1], the folding enthalpy was -16.6 kcal/mol. Also, in data set [2], the Tm came to 26.3 °C.

Consider GTTAACCGAAAGGTAAC (((.(((....)))))), for which, in data set [1], the folding enthalpy is -18.8 kcal/mol. The Tm in data set [2] came to 40.8 °C.

Consider GTTAACGAAAGTTAAC ((((((....)))))), for which, in data set [1], the folding enthalpy is -28.9 kcal/mol. Also, the Tm in data set [2] worked out at 56 °C.

On to GTTAAGGCGAAAGCCAAC (((..(((....)))))), for which, in data set [1], the folding enthalpy is -11 kcal/mol. The Tm in data set [2] worked out at 32.8 °C.

With GTTAATGAAAATTAAC ((((((....)))))), the folding enthalpy in data set [1] was -25.9 kcal/mol. In addition, the Tm in data set [2] stood at 40.1 °C.

For GTTAATGGAAACATTAAC (((((((....))))))), the folding enthalpy in data set [1] is -37.7 kcal/mol. In data set [2], the Tm stood at 49.4 °C.

GTTACACCGAAAGGTAAC (((..(((....)))))): in data set [1], the folding enthalpy is -15.8 kcal/mol. In addition, the Tm in data set [2] came out at 31.8 °C.

As to GTTACACGAAAGTGAAC (((.(((....)))))), the folding enthalpy in data set [1] was -15.8 kcal/mol. The Tm in data set [2] was found to be 36.7 °C.

For the sequence GTTACACGAAAGTGCAAC (((.(((....))).))), the folding enthalpy in data set [1] is -23.6 kcal/mol. Further, in data set [2], the Tm was 44.7 °C.

As for GTTACAGAAATGTAAC ((((((....)))))), in data set [1], the folding enthalpy is -33.4 kcal/mol. For the same sequence, the Tm in data set [2] worked out at 46.1 °C.

Consider GTTACAGGAAACTGTAGC (.(((((....))))).), for which the folding enthalpy in data set [1] was -22.6 kcal/mol. Also, the Tm in data set [2] stood at 38.9 °C.

For GTTACAGGAAACTGTGAC ((.((((....)))).)), the folding enthalpy in data set [1] is -30 kcal/mol. For the same sequence, the Tm in data set [2] stood at 44.6 °C.

For GTTACCGAAAGGTCAAC ((((((....))).))), the folding enthalpy in data set [1] is -13.4 kcal/mol. In data set [2], the Tm is 32.8 °C.

For the sequence GTTACCGAAAGGTCGAAC ((((((....)))..))), in data set [1], the folding enthalpy is -9.83 kcal/mol. The Tm in data set [2] was found to be 28.2 °C.

Regarding GTTACCGAAAGGTGAAC ((((((....))).))), the folding enthalpy in data set [1] was -14.8 kcal/mol. Besides, the Tm in data set [2] came out at 39.9 °C.

For GTTACCGAAAGGTTGAAC ((((((....)))..))), the folding enthalpy in data set [1] is -12.8 kcal/mol. The Tm in data set [2] was 29.2 °C.

Consider GTTACGGGAAACCGTAAC (((((((....))))))), for which the folding enthalpy in data set [1] is -46 kcal/mol. Also, the Tm in data set [2] turned out to be 60.5 °C.

For GTTACGGGAAACTGTAAC (((((.(....).))))), the folding enthalpy in data set [1] is -32.7 kcal/mol. In data set [2], the Tm is 45.6 °C.

Take GTTACGGGAAACTGTGAC ((.((.(....).)).)): in data set [1], the folding enthalpy is -24.5 kcal/mol. For the same sequence, in data set [2], the Tm stood at 32.5 °C.

Take GTTACTCGAAAGAGAAAC (((.(((....))).))): the folding enthalpy in data set [1] is -28.2 kcal/mol. In data set [2], the Tm turned out to be 41.9 °C.

Consider GTTACTGGAAACAGTGAC ((.((((....)))).)), for which the folding enthalpy in data set [1] is -27.6 kcal/mol. Besides, the Tm in data set [2] was found to be 44.9 °C.

For GTTAGACGAAAGTCGAAC (((.(((....))).))), the folding enthalpy in data set [1] was -23.5 kcal/mol. In addition, the Tm in data set [2] was 52.4 °C.

For GTTAGAGCGAAAGCTAAC (((..(((....)))))), the folding enthalpy in data set [1] was -14.6 kcal/mol. In addition, the Tm in data set [2] was found to be 33.1 °C.

Consider GTTAGCGAAAGCTAAAAC ((((((....)))..))), for which the folding enthalpy in data set [1] is -13.2 kcal/mol. The Tm in data set [2] is 33.4 °C.
